Values joined by “and” are separate entries in the source; they are usually repeats but may differ in a detail not shown here. Identical values can stand only once. Active and inactive are the calls of the source.
Columns and labels:
Canis familiaris [1] = species: Canis familiaris; test: Maximum Percent change from control in the rate of rise of phase 0 of the action potential at 30 uM concentration on Canine Purkinje fibers.; set-up: species or system Canis lupus familiaris, Purkinje fiber; details: dog, in vitro
Procedure, shortened: (§1)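 Isolated canine Purkinje fibers were superfused with physiological saline gassed with 95% O2/5% CO2 (pH 7.35–7.40) at 36 ± 0.5 °C. Paced at 1.0 Hz with 2-ms pulses at twice diastolic threshold. After up to 1 h stabilization, compounds were tested over 10^-8 to 10^-3 M, 30 min per concentration, one compound per fiber, with vehicle controls. Intracellular microelectrodes (3 M KCl) recorded Vmax and APD95; maximum percent change from control is reported with its concentration.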

Canis familiaris [2] = species: Canis familiaris; test: Percent change from control in the rate of rise of phase 0 of the action potential at 10 uM concentration on Canine Purkinje fibers.; set-up: species or system Canis lupus familiaris, Purkinje fiber; details: dog, in vitro
Canis familiaris [3] = species: Canis familiaris; test: Maximum Percent change from control in the rate of rise of phase 0 of the action potential at 10 uM concentration on Canine Purkinje fibers.; format: functional, Canis lupus familiaris, Purkinje fiber; details: dog, in vitro; procedure, shortened: as §1
Cavia porcellus [4] = species: Cavia porcellus; test: Concentration of compound which gives a 20% decrease in contractile force was tested from individual experiments on papillary muscle of guinea pig, activity was expressed as EC-20.; format: functional; details: Muscle tissue
Procedure, shortened: (§2)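 Contractile force measured in an isolated cardiac muscle preparation. Value is the concentration giving a 20% decrease in force of contraction. NR marks that this decrease was not reached. Values come from individual experiments; for N ≥ 3, the mean is given with the range.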

Canis familiaris [5] = species: Canis familiaris; test: Percent change in repolarization at 10 Purkinje fibers.; value ranges from 9-18; format: functional, Canis lupus familiaris, Purkinje fiber
Procedure, shortened: (§3)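 Canine Purkinje fibers were held in oxygenated (95% O2–5% CO2) physiological saline, pH 7.35–7.40, at 36 ± 0.5 °C and paced at 1.0 Hz with 2-ms pulses at twice diastolic threshold. Intracellular microelectrodes (3 M KCl) recorded Vmax and APD95 simultaneously. After up to 1 h of stabilization, compounds were tested from 10^-8 to 10^-3 M with 30 min per concentration. One compound per fiber, with vehicle controls. For N ≥ 3, values are the mean with the range.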

Canis familiaris [6] = species: Canis familiaris; test: (§4) Maximum Percent change from control in the rate of rise of phase 0 of the action potential at 100 uM concentration on Canine Purkinje fibers.; format: Canis lupus familiaris, Purkinje fiber; details: dog, in vitro; procedure, shortened: as §1
Canis familiaris [7] = species: Canis familiaris; test: Maximum percent change in repolarization at 10 uM concentration on Canine Purkinje fibers.; format: functional, Canis lupus familiaris, Purkinje fiber; procedure, shortened: as §1
Canis familiaris [8] = species: Canis familiaris; test: Percent change from control in the functional refractory period (FRP) at 10 uM conc. on Canine ventricular muscle fibre.; set-up: species or system Canis lupus familiaris, Muscle tissue
Procedure, shortened: (§5)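 Canine right ventricular papillary muscle strips were superfused at 36 ± 0.5 °C with saline gassed with 95% O2/5% CO2. Diastolic threshold was found with 2-ms stimuli at 4000 ms cycle length, then pacing at 4× threshold for 60 min equilibration. FRP was measured at 1000 ms cycle length by S1-S2 premature stimulus after every tenth S1. Conduction time came from a bipolar electrogram. Various compound concentrations were tested, one compound per strip, with vehicle controls. Percent change from control was taken at 10 µM, or the maximum change with its concentration; for N ≥ 3, mean with range.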

Canis familiaris [9] = species: Canis familiaris; test: Maximum percent change in functional refractory period (FRP) at 100 uM on Canine ventricular muscle fibre.; set-up: species or system Canis lupus familiaris, Muscle tissue; procedure, shortened: as §5
Canis familiaris [10] = species: Canis familiaris; test: Maximum percent change in conduction time (CT) at 100 uM concentration tested on Canine ventricular muscle fibre; format: functional, Canis lupus familiaris, Muscle tissue; procedure, shortened: as §5
Canis familiaris [11] = species: Canis familiaris; test: Maximum percent change in repolarization at 100 uM concentration on Canine Purkinje fibers.; format: functional, Canis lupus familiaris, Purkinje fiber; procedure, shortened: as §1
Canis familiaris [12] = species: Canis familiaris; test: Percent change from control in conduction time (CT) at 10 uM concentration tested on Canine ventricular muscle fibre.; M is minimal(<10% change in CT); format: functional; details: Canis lupus familiaris, Muscle tissue; procedure, shortened: as §5
Canis familiaris [13] = species: Canis familiaris; test: Percent change in functional refractory period (FRP) at 10 uM on Canine ventricular muscle fibre.; set-up: species or system Canis lupus familiaris, Muscle tissue
Canis familiaris [14] = species: Canis familiaris; test: Maximum percent change in repolarization at 0.1 uM concentration on Canine Purkinje fibers.; format: functional, Canis lupus familiaris, Purkinje fiber; procedure, shortened: as §1
Canis familiaris [15] = species: Canis familiaris; test: Percent change in repolarization at 10 Purkinje fibers; value ranges from 3-4.; format: functional, Canis lupus familiaris, Purkinje fiber; procedure, shortened: as §3
Canis familiaris [16] = species: Canis familiaris; test: Maximum percent change in repolarization at 1 uM concentration on Canine Purkinje fibers.; format: functional, Canis lupus familiaris, Purkinje fiber; procedure, shortened: as §1
Canis familiaris [17] = species: Canis familiaris; test: Percent change from control in the rate of rise of phase 0 of the action potential at 10 uM concentration on Canine Purkinje fibers.; value ranges from -36.0-1.0; set-up: species or system Canis lupus familiaris, Purkinje fiber; details: dog, in vitro
Cavia porcellus [18] = species: Cavia porcellus; test: Concentration of compound which gives a 20% decrease in contractile force was tested from individual experiment on papillary muscle of guinea pig, activity was expressed as EC-20.; NR is not reached.; format: functional; details: Muscle tissue; procedure, shortened: as §2
Canis familiaris [19] = species: Canis familiaris; test: Maximum percent change in conduction time (CT) at 1 uM concentration tested on Canine ventricular muscle fibre; format: functional, Canis lupus familiaris, Muscle tissue; procedure, shortened: as §5
Canis familiaris [20] = species: Canis familiaris; test: as §4; set-up: species or system Canis lupus familiaris, Purkinje fiber; procedure, shortened: as §1
Canis familiaris [21] = species: Canis familiaris; test: Percent change from control in the functional refractory period (FRP) at 10 uMconc. on Canine ventricular muscle fibre.; value ranges from -4-17; set-up: species or system Canis lupus familiaris, Muscle tissue
Canis familiaris [22] = species: Canis familiaris; test: Maximum percent change in conduction time (CT) at 10 uM concentration tested on Canine ventricular muscle fibre; format: functional, Canis lupus familiaris, Muscle tissue; procedure, shortened: as §5
Canis familiaris [23] = species: Canis familiaris; test: Percent change from control in the rate of rise of phase 0 of the action potential at 10 uM concentration on Canine Purkinje fibers.; value ranges from -32-3; set-up: species or system Canis lupus familiaris, Purkinje fiber; details: dog, in vitro
Canis familiaris [24] = species: Canis familiaris; test: Maximum percent change in repolarization at 30 uM concentration on Canine Purkinje fibers.; format: functional, Canis lupus familiaris, Purkinje fiber; procedure, shortened: as §1
Canis familiaris [25] = species: Canis familiaris; test: Maximum percent change in functional refractory period (FRP) at 0.1 uM on Canine ventricular muscle fibre.; set-up: species or system Canis lupus familiaris, Muscle tissue; procedure, shortened: as §5
Canis familiaris [26] = species: Canis familiaris; test: Percent change in repolarization at 10 Purkinje fibers.; value ranges from 0-25; format: functional, Canis lupus familiaris, Purkinje fiber; procedure, shortened: as §3
Cavia porcellus [27] = species: Cavia porcellus; test: Concentration of compound ( ) which gives a 20% decrease in contractile force was tested on papillary muscle of guinea pig, activity was expressed as EC-20.; format: functional; details: Muscle tissue; procedure, shortened: as §2
Canis familiaris [28] = species: Canis familiaris; test: Percent change in repolarization at 10 Purkinje fibers.; format: functional, Canis lupus familiaris, Purkinje fiber; procedure, shortened: as §3
Cavia porcellus [29] = species: Cavia porcellus; test: Concentration of compound which gives a 20% decrease in contractile force was tested on papillary muscle of guinea pig, activity was expressed as EC-20.; format: functional; details: Muscle tissue; procedure, shortened: as §2
Canis familiaris [30] = species: Canis familiaris; test: Maximum Percent change from control in the rate of rise of phase 0 of the action potential at 100 uM concentration on Canine Purkinje fibers.; details: dog, in vitro
Canis familiaris [31] = species: Canis familiaris; test: Percent change in repolarization at 10 Purkinje fibers.; value ranges from -23-17; format: functional, Canis lupus familiaris, Purkinje fiber; procedure, shortened: as §3
Canis familiaris [32] = species: Canis familiaris; test: Percent change from control in conduction time (CT) at 10 uM concentration tested on Canine ventricular muscle fibre.; format: functional, Canis lupus familiaris, Muscle tissue; procedure, shortened: as §5
[33] = Maximum Percent change from control in the rate of rise of phase 0 of the action potential at 30 uM concentration on Canine Purkinje fibers; CB is conduction block.; format: functional, tissue-based; details: Purkinje fiber; procedure, shortened: as §1

Row | Structure (SMILES) | Vmax (Canis familiaris [1]) [%] | Vmax (Canis familiaris [2]) [%] | Vmax (Canis familiaris [3]) [%] | Vmax (Canis familiaris [6]) [%] | APD95 (Canis familiaris [7]) | FRP (Canis familiaris [8]) [%] | FRP (Canis familiaris [9]) [%] | CT (Canis familiaris [10]) [%] | APD95 (Canis familiaris [11]) [%] | CT (Canis familiaris [12]) | CT (Canis familiaris [19]) [%] | APD95 (Canis familiaris [24]) [%] | EC20 (Cavia porcellus [29]) [µM] | other results
1 | CCN(CC)CCCNC(=O)c1c(C)[nH]c(C)c1C | -14 | – | – | -37 | 4% | – | 16 | – | – | Minimal | -3 | – | – | FRP (Canis familiaris [13]): 4%; APD95 (Canis familiaris [14]): 5%; APD95 (Canis familiaris [15]): 3.7%; APD95 (Canis familiaris [16]): 6%; Vmax (Canis familiaris [17]): -13%; EC20 (Cavia porcellus [18]): Not reached
2 | CCN(CC)CCCNC(=O)c1[nH]c(C)c(C)c1C | – | – | – | – | 7% | – | 28 | 8 | -5 | Minimal | 6 | 26 | – | Vmax (uM) (Canis familiaris [20]): -15%; FRP (Canis familiaris [21]): 5.7%; CT (Canis familiaris [22]): -9%; Vmax (Canis familiaris [23]): -14.3%; FRP (Canis familiaris [25]): 4%; APD95 (Canis familiaris [26]): 8.3%; EC20 (Cavia porcellus [27]): 50 µM
3 | CCN(CC)CCNC(=O)c1cc2cccc(OCc3ccccc3)c2[nH]1 | -66 | -37.7 | -30 | – | 17% | 2 | 10 | 4 | – | – | – | -25 | 6 | APD95 (Canis familiaris [31]): -7%; CT (Canis familiaris [32]): -13%; Vmax [33]: Conduction block

Second part, led by results:

Row | Vmax (Canis familiaris [1]) [%] | Vmax (Canis familiaris [2]) [%] | Vmax (Canis familiaris [3]) [%] | Vmax (Canis familiaris [6]) [%] | Structure (SMILES) | APD95 (Canis familiaris [7]) | FRP (Canis familiaris [8]) [%] | FRP (Canis familiaris [9]) [%] | CT (Canis familiaris [10]) [%] | APD95 (Canis familiaris [11]) [%] | CT (Canis familiaris [12]) | CT (Canis familiaris [19]) [%] | APD95 (Canis familiaris [24]) [%] | EC20 (Cavia porcellus [29]) [µM] | other results
4 | -6 | -2.3 | 5 | -35 | CCN(CC)CCNC(=O)c1cc2ccccc2[nH]1 | 16% and 18% | 15 | 24 | 15 | -24 | Minimal | – | – | – | EC20 (Cavia porcellus [4]): 16 µM; APD95 (Canis familiaris [5]): 14.3%
5 | – | -3 | – | – | CCN(CC)CCNC(=O)c1cc(Cl)c(N)cc1OC [METOCLOPRAMIDE] | – | 17 | 33 | 17 | -17 | inactive | – | – | 10 | APD95 (Canis familiaris [28]): 1%; Vmax (Canis familiaris [30]): -25%
